Results gathered from unrelated publications.
Lines come from different studies, so protocols differ.
Organism: Staphylococcus aureus
Effect on: microbial growth

SMILES | test | test system | setting | MIC
C/C=C(\C)c1cc(OC(=O)c2c(C)c(Cl)c(O)c(Cl)c2O)c(C)c(O)c1C(=O)O | broth dilution | MRSA |  | 64 µg/mL
O=C(O)CN1C(=O)/C(=C/c2ccc(-c3ccc(N(c4ccccc4)c4ccccc4)cc3)cc2)SC1=S | broth dilution | ATCC6538 |  | 3.9 µg/mL
NC[C@H]1O[C@H](O[C@H]2[C@H](O)[C@@H](O[C@H]3O[C@H](CO)[C@@H](O)[C@H](N)[C@H]3O)[C@H](N)C[C@@H]2N)[C@H](N)C[C@@H]1O |  | 156 | clinical isolate | 12.5 µM
CN[C@H](CC(C)C)C(=O)N[C@H]1C(=O)N[C@@H](CC(N)=O)C(=O)N[C@H]2C(=O)N[C@H]3C(=O)N[C@H](C(=O)N[C@H](C(=O)O)c4cc(O)cc(O)c4-c4cc3ccc4O)[C@H](O)c3ccc(c(Cl)c3)Oc3cc2cc(c3O[C@@H]2O[C@H](CO)[C@@H](O)[C@H](O)[C@H]2O[C@H]2C[C@](C)(N)[C@H](O)[C@H](C)O2)Oc2ccc(cc2Cl)[C@H]1O | broth dilution | CCARM3090 |  | 0.5 µg/mL
Cc1cnc(Nc2ccc(OCCN3CCCC3)cc2)nc1Nc1cccc(S(=O)(=O)NC(C)(C)C)c1 |  | NCTC8325 |  | > 30 µM
Cc1ccc2nc(-c3c4ccccc4cc4ccccc34)[nH]c2c1 | broth dilution | ATCC29213 MSSA |  | 64 µg/mL
Cn1c(SCc2ccc(Cl)cc2)nnc1-c1cncc(C#Cc2ccccc2)c1 |  | MRSA | drug-resistant strain | ≥ 20 µg/mL
C[n+]1ccc(/C=C2\Sc3ccccc3N2CCCN2CCCCC2)c2ccccc21.[I-] | broth dilution | ATCCBAA44 |  | 4 µg/mL
C/C=C(\C)c1cc(O)c(C)c(OC(=O)c2c(C)cc(O)c(Cl)c2O)c1 | broth dilution | 6917 |  | 32 µg/mL
CCOc1cc(-c2nc3ccccc3[nH]2)ccc1O | broth dilution | ATCC29213 MSSA |  | 128 µg/mL
CC(C)Oc1c(NC(=O)c2ccc(NC(=O)[C@H](CC(N)=O)NC(=O)c3ccc(NC(=O)c4cc(=O)c(O)c[nH]4)cc3)cc2)ccc(C(=O)Nc2ccc(C(=O)O)cc2)c1O |  | ATCC29213 |  | > 64 µg/mL
CCC1(C)CC(OC(=O)CSc2nnc(N)[nH]2)C2(C)C(C)CCC3(CCC(=O)C32)C(C)C1O (stereo not shown) |  |  |  | 0.5 µg/mL
CCCCCCCC(=O)Oc1c(C)c(O)c(C(=O)/C=C/c2ccccc2)c(OC)c1C | broth dilution | ATCC25923 |  | > 5000 µg/mL
Cc1ccc(C)n1-c1ccc(-c2n[nH]c(=S)[nH]2)cc1 | broth dilution | ATCC11632 | 18 h | 4 µg/mL
CN[C@H](CC(C)C)C(=O)N[C@H]1C(=O)N[C@@H](CC(N)=O)C(=O)N[C@H]2C(=O)N[C@H]3C(=O)N[C@H](C(=O)N[C@H](C(=O)O)c4cc(O)cc(O)c4-c4cc3ccc4O)[C@H](O)c3ccc(c(Cl)c3)Oc3cc2cc(c3O[C@@H]2O[C@H](CO)[C@@H](O)[C@H](O)[C@H]2O[C@H]2C[C@](C)(N)[C@H](O)[C@H](C)O2)Oc2ccc(cc2Cl)[C@H]1O | broth dilution | ATCC43300 |  | 1.96 µg/mL
COc1c(C)c(OC(C)=O)c(C)c(OC(C)=O)c1C(=O)/C=C/c1ccccc1 | broth dilution | ATCC25923 |  | 5000 µg/mL
C=CCn1c(-c2ccc([N+](=O)[O-])cc2)nc2ccccc21 | broth dilution | ATCC29213 MSSA |  | 32 µg/mL
Cc1cc(Nc2nc(N[C@@H](C)c3ccc(F)cc3)c(C#N)cc2F)n[nH]1 |  | NCTC8325 |  | 30 µM
Fc1cccc(Cl)c1-c1nc2ccccc2[nH]1 | broth dilution | ATCC29213 MSSA |  | 64 µg/mL
CO[C@H]1/C=C/O[C@@]2(C)Oc3c(C)c(O)c4c(O)c(c(/C=N/N5CCN(C)CC5)c(O)c4c3C2=O)NC(=O)/C(C)=C\C=C\[C@H](C)[C@H](O)[C@@H](C)[C@@H](O)[C@@H](C)[C@H](OC(C)=O)[C@@H]1C | broth dilution | ATCCBAA44 |  | 2 µg/mL

SMILES | test | test system | setting | MIC
C[C@@H](O)[C@H]1C(=O)N2C(C(=O)O)=C(SCCN=CN)C[C@H]12 |  | MRSA |  | 32 µg/mL
Cc1ccc2nc(-c3ccccc3Cl)[nH]c2c1 | broth dilution | ATCC29213 MSSA |  | 64 µg/mL
COCCCNC(=N)c1ccc(NC(=O)c2ccc(C(=O)Nc3ccc(C(=N)NCCCOC)cc3)cc2)cc1 |  |  |  | 4 µg/mL
NC[C@@H]1O[C@H](O[C@H]2[C@@H](O)[C@H](O[C@@H]3[C@@H](O)[C@H](N)C[C@H](N)[C@H]3O[C@H]3O[C@H](CN)[C@@H](O)[C@H](O)[C@H]3N)O[C@@H]2CO)[C@H](N)[C@@H](O)[C@@H]1O |  | USA300 |  | 5 µg/mL
Cc1ccc2nc(-c3ccc(Cl)cc3)n(Cc3ccccc3)c2c1 | broth dilution | ATCC29213 MSSA |  | 4 µg/mL
O=C(O)CN1C(=O)/C(=C/c2ccc(-c3ccc(N(c4ccccc4)c4ccccc4)cc3)cc2)NC1=S | broth dilution | ATCC6538 |  | 1.95 µg/mL
Cc1ccc2nc(-c3ccc(F)cc3)[nH]c2c1 | broth dilution | ATCC29213 MSSA |  | 64 µg/mL
C[C@@H](O)[C@H]1C(=O)N2C(C(=O)O)=C(SCCN=CN)C[C@H]12 | broth dilution | KCTC1621 | 16 h | 8 µM
O=C(CCCCCCCC[P+](c1ccccc1)(c1ccccc1)c1ccccc1)Nc1ccc(O)c(O)c1.[Br-] | broth dilution | ATCC43300 MRSA | 18 h | > 32 µg/mL
CC(=O)NC[C@H]1CN(c2ccc(N3CCOCC3)c(F)c2)C(=O)O1 | broth dilution | MRSA NRS382 USA100 | drug-resistant strain | 2 µg/mL
O=C(CCCCCCCCCC[P+](c1ccccc1)(c1ccccc1)c1ccccc1)Nc1ccc(O)c(O)c1.[Br-] | broth dilution | ATCC43300 MRSA | 18 h | 16 µg/mL
COc1cc2/c(=N/c3ccc(Br)cc3F)nc[nH]c2cc1OCC1CCN(C)CC1 |  | NCTC8325 |  | > 30 µM
Clc1cccc(NCc2ccc(Oc3ccccn3)cc2)c1 |  |  |  | 1.8 µg/mL
CC(C)Oc1c(NC(=O)c2ccc(NC(=O)[C@H](CC(N)=O)NC(=O)c3ccc(NC(=O)Cc4ccc(C#N)cc4)cc3)cc2)ccc(C(=O)Nc2ccc(C(=O)O)cc2)c1O |  | ATCC29213 |  | > 64 µg/mL
C/C=C(\C)c1cc(OC(=O)c2c(O)c(C)c(O)c(Cl)c2/C(C)=C/C)c(C)c(O)c1C(=O)O | broth dilution | ATCC29213 |  | 64 µg/mL
Cc1cc(C)n(C(=O)c2ccc(-n3c(C)ccc3C)cc2)n1 | broth dilution | ATCC11632 | 18 h | 125 µg/mL
COc1cccc(OC)c1C(=O)N[C@@H]1C(=O)N2[C@@H]1SC(C)(C)[C@@H]2C(=O)O |  | 129 | clinical isolate | 37.5 µM
Cc1cc(C)cc(NC(=O)CN(C)S(=O)(=O)c2ccc3[nH]c4c(c3c2)CCCC4)c1 |  |  |  | > 128 µg/mL
O=c1[nH]cc(F)c(=O)[nH]1 | broth dilution |  | 24 h | 1 µg/mL
CC(C)Oc1c(NC(=O)c2ccc(NC(=O)[C@H](CC(N)=O)NC(=O)c3ccc(NC(=O)CCc4ccc(C#N)cc4)cc3)cc2)ccc(C(=O)Nc2ccc(C(=O)O)cc2)c1O |  | ATCC29213 |  | > 64 µg/mL

SMILES | test | test system | setting | MIC
Cc1cc(C)cc(NC(=O)Nc2ccc(N3CCCCC3)cc2)c1 |  |  |  | > 128 µg/mL
Cc1ccc2nc(-c3cccc([N+](=O)[O-])c3)[nH]c2c1 | broth dilution | ATCC29213 MSSA |  | 64 µg/mL
CC(C)Oc1c(NC(=O)c2ccc(NC(=O)[C@H](CC(N)=O)NC(=O)c3ccc(NC(=O)c4ccc(C#N)cc4)cc3)cc2)ccc(C(=O)Nc2ccc(C(=O)O)cc2)c1O |  | ATCC29213 |  | 0.25 µg/mL
C/C=C(\C)c1cc(O)c(C)c(OC(=O)c2c(C)c(Cl)c(O)c(Cl)c2O)c1 | broth dilution | ATCC29213 |  | 4 µg/mL
FC(F)(F)c1cc(-c2nnc(Sc3cc(Cl)nc(Sc4ccccc4)n3)[nH]2)cc(C(F)(F)F)c1 |  | 83254 |  | 1.6 µM
C#CCCC1(CCNC(=O)c2cc(Oc3ccc(NC(=O)Nc4ccc(Cl)c(C(F)(F)F)c4)cc3)ccn2)N=N1 |  | NCTC8325 | 24 h | 10 µM
O=C1NC(=S)N/C1=C\c1ccc(-c2ccc(N(c3ccccc3)c3ccccc3)cc2)c2ccccc12 | broth dilution | ATCC25923 |  | > 1000 µg/mL
Brc1cccc(NCc2ccc(Oc3ccccn3)cc2)c1 |  |  |  | > 3.1 µg/mL
Nc1ncnc2c1c(-c1cnc3[nH]ccc3c1)nn2C1CCCC1 |  | NCTC8325 |  | > 30 µM
O=C(O)c1cn(C2CC2)c2cc(N3CCNCC3)c(F)cc2c1=O | broth dilution |  | 24 h | 9.43 µM
Cc1[nH]c(/C=C2\C(=O)Nc3ccccc32)c(C)c1CCC(=O)O |  | NCTC8325 |  | > 30 µM
CC(C)Oc1c(NC(=O)c2ccc(NC(=O)[C@H](CC(N)=O)NC(=O)c3ccc(NC(=O)c4cccc([N+](=O)[O-])c4)cc3)cc2)ccc(C(=O)Nc2ccc(C(=O)O)cc2)c1O |  | ATCC29213 |  | > 64 µg/mL
O=C1NN=C(N=Cc2ccccc2O)C1=NNn1c(-c2ccccc2)nc2ccccc2c1=O | broth dilution |  | 24 h | 111 µM
CC(=O)Nc1nc(C)c(-c2ccc(Cl)c(S(=O)(=O)NCCO)c2)s1 |  | NCTC8325 |  | > 30 µM
CC(C)Oc1c(NC(=O)c2ccc(NC(=O)[C@H](CC(N)=O)NC(=O)c3cccc(NC(=O)c4ccc(C#N)cc4)c3)cc2)ccc(C(=O)Nc2ccc(C(=O)O)cc2)c1O |  | ATCC29213 |  | > 64 µg/mL
O=C(O)c1cn(C2CC2)c2cc(N3CCNCC3)c(F)cc2c1=O | broth dilution | ATCC6538 |  | 0.24 µg/mL
CNC(=O)c1ccccc1Sc1ccc2c(/C=C/c3ccccn3)n[nH]c2c1 |  | NCTC8325 |  | > 30 µM
O=C(Nc1ccc(F)cc1)c1ccccc1O | broth dilution | ATCC29213 |  | 32 µg/mL
